Source: ChEMBL document CHEMBL4513216, “Probing the Open Global Health Chemical Diversity Library for Multistage-Active Starting Points for Next-Generation Antimalarials” (ACS Infect Dis, 2020)

Experiment: Toxicity liver stage against HepG2, at 10uM
Type: cell-based
Design: test concentration 10 uM, cell line HepG2-A16-CD81EGFP
Conditions: human, HepG2-A16-CD81EGFP cells; read-out: INHIBITION
Summary of the method: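 Uninfected HepG2-A16-CD81EGFP cells, 3 × 10^3 per well, 1536-well, plated on prespotted compound at 10 μM final, parasite-free screening media added to match infected plates; puromycin 10 μM positive, DMSO 0.5% negative; run in parallel with 48 h PbLuc assay at 37 °C, 5% CO2; viability by CellTiter-Glo luminescence, normalized to controls.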
With `COC(=O)c1cccc(C(=O)N2CCN(c3ccc(OC)cc3)CC2)n1` the cytotoxicity at 10 µM was -7.12%.
With `CC(=O)c1cn(CCC(=O)Nc2c3c(nn2C)CSC3)c2ccccc12` the cytotoxicity at 10 µM was -1.93%.
`COC(=O)[C@H](CCSC)NC(=O)Cc1c(C)nn(-c2ccccc2)c1C` showed a cytotoxicity at 10 µM of -1.65%.
Compound `CC1(C)OCC2(CO1)CN(S(=O)(=O)c1ccc(Cl)s1)C2` has a cytotoxicity at 10 µM of -0.295%.
In the case of `N#Cc1ccc(S(=O)(=O)Nc2cnn(C3CCOCC3)c2)cc1`, the cytotoxicity at 10 µM is reported as -11.3%.
`CN(Cc1cccs1)C1CCC[C@@H]2CN(C(=O)c3cccn3C)C[C@H]12` (stereo partly specified) showed a cytotoxicity at 10 µM of 22.6%.
With `O=C(NCC1CC[C@@]2(CNCCOC2)O1)c1cnccn1` (stereo partly specified) the cytotoxicity at 10 µM was 9.44%.
Compound `COCCNC(=O)[C@]12COC[C@H]1CN(c1cc(OC)ncn1)C2` has a cytotoxicity at 10 µM of 4.32%.
`CN1CCN(CC2CC2)C(=O)C12CCN(C(=O)c1cnccn1)CC2` showed a cytotoxicity at 10 µM of 7.95%.
With `Fc1cccc(N2CCc3ncnc(N4CCOCC4)c3CC2)c1` the cytotoxicity at 10 µM was 9.49%.
`CC(=O)c1cn(CCC(=O)N[C@H](C(=O)O)C(C)C)c2ccccc12` gave a cytotoxicity at 10 µM of 8.86%.
Work on `O=c1[nH]c2nc(N3CCSCC3)ncc2c(=O)n1-c1cccc(F)c1` yielded a cytotoxicity at 10 µM of -1.82%.
For `O=C(NCc1cccs1)C1CN(C(=O)c2cccs2)CC12CCOCC2` (stereo unspecified), the cytotoxicity at 10 µM was -11.5%.
Work on `Cc1nn(C)cc1-c1cc(C(=O)NCC(C)(C)c2ccc(F)cc2)n[nH]1` yielded a cytotoxicity at 10 µM of -1.29%.
Compound `Cc1csc2c(C3CCCN(C(=O)CCn4cncn4)C3)nc(C)n12` (stereo unspecified) has a cytotoxicity at 10 µM of 7.96%.
Compound `Cc1ccsc1C(=O)N1CCC2(CC(N(C)c3ccncn3)C2)C1` (stereo unspecified) has a cytotoxicity at 10 µM of -5.75%.
With `CC(NC(=O)N1CCC2(C1)OCCO2)c1cccc(Cl)c1` (stereo unspecified) the cytotoxicity at 10 µM was -6.88%.
For `CCc1ccc(C(C)NCc2nccn2Cc2ccccc2)o1` (stereo unspecified), the cytotoxicity at 10 µM was -1.2%.
In the case of `CN(Cc1cnn(C)c1)C(=O)CCC(=O)c1ccc2c(c1)OCCO2`, the cytotoxicity at 10 µM is reported as -1.14%.
`O=C(c1cnc(NCCC2CCCO2)c(Cl)c1)N1CCOCC1` (stereo unspecified) gave a cytotoxicity at 10 µM of 7.74%.
In the case of `Cc1ccc(C(=O)N(CCC#N)Cc2ccccn2)cc1C`, the cytotoxicity at 10 µM is reported as 0.665%.
With `CN(Cc1ccco1)C(=O)NCc1nnc2n1CCC2` the cytotoxicity at 10 µM was 16.9%.
Work on `Cc1cc(N2CCN(C(=O)c3cc(Cl)c[nH]3)CC2)nc(C)n1` yielded a cytotoxicity at 10 µM of -2.43%.
Compound `Cc1ccc(C(=O)N2CCN(CCCSCC#N)CC2)cc1F` has a cytotoxicity at 10 µM of -145%.
For `Cc1nn(CC(=O)N2CCN(c3cnccn3)CC2)c(C)c1Cl`, the cytotoxicity at 10 µM was 7.76%.
For `CCOC(=O)c1ccc(Nc2ccc(OC)c(N3CCCC3=O)c2)nc1`, the cytotoxicity at 10 µM was 8.46%.
For `COCCOCCNC(=O)N1CCc2c(F)ccc(F)c2C1`, the cytotoxicity at 10 µM was -2.23%.
With `Cc1ccc(F)cc1NC(=O)CCn1cncn1` the cytotoxicity at 10 µM was -0.639%.
Work on `C[S+]([O-])c1nncn1CCCc1ccc(Cl)cc1` (stereo unspecified) yielded a cytotoxicity at 10 µM of -8.64%.
`COCCn1ccc(NCc2cc3cc(F)ccc3o2)n1` showed a cytotoxicity at 10 µM of -8.78%.
`CCC(C)C(=O)NCCc1nc(C(F)(F)F)cs1` (stereo unspecified) gave a cytotoxicity at 10 µM of 2.08%.
In the case of `CC(C)NC(=O)COc1nc(C(C)C)no1`, the cytotoxicity at 10 µM is reported as -3.34%.
`Cc1ccccc1S(=O)(=O)NC(=O)CSc1ccc2c(c1)OCCO2` gave a cytotoxicity at 10 µM of -1.85%.
Compound `Cc1ccc(OCCC(=O)NC2CCc3nc(C)cn3C2)cc1` (stereo unspecified) has a cytotoxicity at 10 µM of -5.59%.
Work on `CC1CC2(CCN(C(=O)c3c[nH]cn3)CC2)c2ccccc21` (stereo unspecified) yielded a cytotoxicity at 10 µM of 2.44%.
Work on `Cn1cc2c(n1)C(COCC1CC1)CN(Cc1ccsc1)C2` (stereo unspecified) yielded a cytotoxicity at 10 µM of -76.1%.
Compound `O=C(c1ccncc1F)N1CCc2ncnc(N3CCOCC3)c2CC1` has a cytotoxicity at 10 µM of -75%.
With `Cc1ccc(S(=O)(=O)N2CCC3(CC(C(=O)NC4CCC4)=NO3)C2)cc1` (stereo unspecified) the cytotoxicity at 10 µM was -1.77%.
`Nc1ncc(CN2CCC(CCC(=O)NC3CC3)CC2)cn1` gave a cytotoxicity at 10 µM of 11.7%.
With `NC(=O)c1cn2cc(-c3ccccc3Cl)n(CC3CC3)c(=O)c2n1` the cytotoxicity at 10 µM was -1.35%.
Compound `Cn1c(CN2CCCC2)nnc1C1CCCN(C(=O)N2CCOCC2)C1` (stereo unspecified) has a cytotoxicity at 10 µM of -0.193%.
With `Cn1cc(CN2CCOC(CCNC(=O)c3ccsc3)C2)cn1` (stereo unspecified) the cytotoxicity at 10 µM was 2.72%.
For `COCCCC1CCCN(Cc2c(C)ccc3ncccc23)C1` (stereo unspecified), the cytotoxicity at 10 µM was -136%.
For `CC[C@@H](CO)NC(=O)c1cccc(CCC(C)(C)O)c1`, the cytotoxicity at 10 µM was -3.33%.
`COc1ccc(CN2CCC3(CCCN(C)C3=O)C2)c(OC)c1C` (stereo unspecified) showed a cytotoxicity at 10 µM of -0.409%.
`COc1ccc(Cc2ncc3c(n2)CN(C(=O)CN(C)C)C3)cc1` showed a cytotoxicity at 10 µM of -1.28%.
Work on `COc1ccc(OC2CCN(C(=O)CCc3n[nH]c(N)n3)CC2)cc1` yielded a cytotoxicity at 10 µM of 1.43%.
In the case of `O=C(NCCc1cc(=O)[nH]cn1)c1[nH]nc2c1CCCC2`, the cytotoxicity at 10 µM is reported as 2.22%.
Work on `CN(C(=O)C1CCCC1)C(c1cccc(F)c1)c1ccccn1` (stereo unspecified) yielded a cytotoxicity at 10 µM of 6.07%.
In the case of `O=C(CS(=O)(=O)Cc1ccccc1)NC1CCCCNC1=O` (stereo unspecified), the cytotoxicity at 10 µM is reported as -1.46%.
`CC(C)c1nnc2n1CCN(CCC(=O)Nc1sccc1C#N)C2` showed a cytotoxicity at 10 µM of -25.8%.
For `CCc1ccc(S(=O)(=O)Nc2ccc(F)cc2C(=O)O)s1`, the cytotoxicity at 10 µM was 3.69%.
In the case of `CN(Cc1noc(C2CC2)n1)C1CCN(Cc2ccccc2C#N)C1` (stereo unspecified), the cytotoxicity at 10 µM is reported as -7.8%.
In the case of `COc1ccc(-c2nc(CN3CCc4cncnc4C3)no2)cc1`, the cytotoxicity at 10 µM is reported as -3.92%.
`CC(O)CN1CCN(Cc2csc(-c3cnn(C)c3)n2)CC1` (stereo unspecified) showed a cytotoxicity at 10 µM of -4.1%.
In the case of `O=C(CN1CCc2c(ncn2C2CC2)C1)NC1CCOCC1`, the cytotoxicity at 10 µM is reported as -13.4%.
`CCc1nc(C2CCCN(C(=O)c3ccc4[nH]cnc4c3)C2)no1` (stereo unspecified) gave a cytotoxicity at 10 µM of 1.48%.
Compound `COc1c(C2CCCN2C(=O)c2cnccn2)c(C)nn1C` (stereo unspecified) has a cytotoxicity at 10 µM of 0.501%.
Work on `c1cnnc(N2CCCC(NCc3ccc(-n4cncn4)cc3)C2)c1` (stereo unspecified) yielded a cytotoxicity at 10 µM of -3.14%.
With `CC(C)c1nnc2n1CCN(C(=O)c1cccc(OCC(N)=O)c1)C2` the cytotoxicity at 10 µM was -4.38%.
For `Cc1nc(C)n(CC2CCCN2Cc2ccccn2)n1` (stereo unspecified), the cytotoxicity at 10 µM was -0.186%.
`Cc1nc(CN2CCCC2Cn2cncn2)nc2ccccc12` (stereo unspecified) gave a cytotoxicity at 10 µM of -1.63%.
In the case of `CN(Cc1nc2c(cnn2C)c(=O)[nH]1)Cc1ccccc1Cl`, the cytotoxicity at 10 µM is reported as -5.82%.
`CC(C)(CNC(=O)NCCOc1cccc(F)c1)C(N)=O` showed a cytotoxicity at 10 µM of -8.93%.
Compound `Cc1noc(C(C)C)c1C(=O)NCC(c1cccc(F)c1)N(C)C` (stereo unspecified) has a cytotoxicity at 10 µM of -7.46%.
Compound `Cc1ccc(N2CCCC(NCc3ccsc3)C2)nn1` (stereo unspecified) has a cytotoxicity at 10 µM of -7.42%.
`N#Cc1cccnc1OC1CCNCC1` gave a cytotoxicity at 10 µM of -8.99%.
Compound `O=C(NCC1CCC2(CCNCC2)CO1)c1ccno1` (stereo unspecified) has a cytotoxicity at 10 µM of 12.5%.
Compound `CCOCC1CN(C(=O)c2ccnnc2)Cc2cnn(CC)c21` (stereo unspecified) has a cytotoxicity at 10 µM of -77.8%.
With `C1CCN(CCOC2CCNC2)CC1` (stereo unspecified) the cytotoxicity at 10 µM was 6.32%.
`Cc1cccc(S(=O)(=O)N2CC[C@H]3[C@H]2CCN3c2ncccn2)c1` gave a cytotoxicity at 10 µM of 0.995%.
Work on `O=C([C@H]1C[C@H]2OCC[C@H]2N(Cc2ccccn2)C1)N1CCCCO1` yielded a cytotoxicity at 10 µM of -73.3%.
`Cc1cnc(N2CC[C@@H]3O[C@H](COCc4ccccn4)CC[C@@H]32)nc1` showed a cytotoxicity at 10 µM of -76.3%.
`O=C1[C@H]2CN(CC3CCOCC3)C[C@H]2CN1c1ccsc1` gave a cytotoxicity at 10 µM of 8.52%.
For `COCC(=O)N1CCCC2(COCCN(CCN(C)C)C2)C1` (stereo unspecified), the cytotoxicity at 10 µM was 8.76%.
`O=C(C1CCCO1)N1CCC2(CC1)COCCN(Cc1ccncc1)C2` (stereo unspecified) gave a cytotoxicity at 10 µM of -81.1%.
With `CN(C)CCO[C@@H]1CC[C@H]2[C@H]1OCCN2C(=O)CCc1ccccc1` the cytotoxicity at 10 µM was -6.69%.
In the case of `c1cnc(N2CCC3(CCN(CC4CCOCC4)CC3)C2)nc1`, the cytotoxicity at 10 µM is reported as 1.29%.
With `O=C([C@H]1C[C@@H]2[C@@H](C1)OCCN2CC1CC1)N1CCCC1` the cytotoxicity at 10 µM was -2.2%.
`CC(C)N1[C@H](Cn2cncn2)C[C@@H]2CNCC[C@@H]21` gave a cytotoxicity at 10 µM of 1.9%.
With `Cc1ccccc1CNC(=O)N1C[C@@H]2C[C@H](C(=O)N(C)C)[C@H](C1)O2` the cytotoxicity at 10 µM was 5.44%.
